Measured values taken from ChEMBL document CHEMBL1142492 (J Med Chem, 2008).

Tests used:
[1] = target: Phosphatidylinositol 5-phosphate 4-kinase type-2 beta (Homo sapiens) (UniProt P78356); assay: Inhibition of PIP5K2B at 3 uM
[2] = target: Angiopoietin-1 receptor (Homo sapiens) (UniProt Q02763); assay: Inhibition of TIE2 at 3 uM
[3] = target: Proto-oncogene tyrosine-protein kinase Src (Homo sapiens) (UniProt P12931); assay: Inhibition of SRC at 3 uM
[4] = target: Ankyrin repeat and protein kinase domain-containing protein 1 (Homo sapiens) (UniProt Q8NFD2); assay: Inhibition of ANKK1 at 3 uM
[5] = target: Non-receptor tyrosine-protein kinase TNK1 (Homo sapiens) (UniProt Q13470); assay: Inhibition of TNK1 at 3 uM
[6] = target: Cyclin-dependent kinase 8 (Homo sapiens) (UniProt P49336); assay: Inhibition of CDK8 at 3 uM
[7] = target: Cyclin-dependent kinase 5 (Homo sapiens) (UniProt Q00535); assay: Inhibition of CDK5 at 3 uM
[8] = target: Serine/threonine-protein kinase MRCK alpha (Homo sapiens) (UniProt Q5VT25); conditions: 3 uM
[9] = target: RAF proto-oncogene serine/threonine-protein kinase (Homo sapiens) (UniProt P04049); assay: Inhibition of RAF1 at 3 uM
[10] = target: NT-3 growth factor receptor (Homo sapiens) (UniProt Q16288); assay: Inhibition of TRKC at 3 uM
[11] = target: Receptor-interacting serine/threonine-protein kinase 4 (Homo sapiens) (UniProt P57078); assay: Inhibition of RIPK4 at 3 uM
[12] = target: Tyrosine-protein kinase CSK (Homo sapiens) (UniProt P41240); assay: Inhibition of CSK at 3 uM
[13] = target: Kappa-type opioid receptor (Homo sapiens) (UniProt P41145); assay: Inhibition of human kappa opioid receptor at 3 uM
Rattus norvegicus = organism: Rattus norvegicus; conditions: 3 uM
[14] = target: Cyclin-dependent kinase 17 (Homo sapiens) (UniProt Q00537); assay: Inhibition of PCTK2 at 3 uM
Mus musculus = organism: Mus musculus; conditions: 3 uM
[15] = target: Dual specificity mitogen-activated protein kinase kinase 1 (Homo sapiens) (UniProt Q02750); assay: Inhibition of MEK1 at 3 uM
[16] = system: Phosphatidylinositol 4,5-bisphosphate 3-kinase catalytic subunit alpha isoform (Homo sapiens), P42336 [E545K]; assay: Inhibition of PIK3CA E545K mutant at 3 uM
[17] = target: Serine/threonine-protein kinase 36 (Homo sapiens) (UniProt Q9NRP7); assay: Inhibition of STK36 at 3 uM
CYP2C9 = CYP2C9 (Homo sapiens, UniProt P11712); assay: Inhibition of human CYP2C9 at 10 uM; type: ADME
[18] = target: Activin receptor type-2A (Homo sapiens) (UniProt P27037); assay: Inhibition of ACVR2A at 3 uM
[19] = target: TGF-beta receptor type-1 (Homo sapiens) (UniProt P36897); assay: Inhibition of TGFBR1 at 3 uM
[20] = target: Serine/threonine-protein kinase 3 (Homo sapiens) (UniProt Q13188); assay: Inhibition of MST2 at 3 uM
[21] = target: Alpha-1B adrenergic receptor (Rattus norvegicus) (UniProt P15823); assay: Inhibition of rat adrenergic Alpha-1B receptor at 3 uM
[22] = target: Insulin receptor-related protein (Homo sapiens) (UniProt P14616); assay: Inhibition of INSRR at 3 uM
[23] = target: Serine/threonine-protein kinase Chk2 (Homo sapiens) (UniProt O96017); assay: Inhibition of CHEK2 at 3 uM
[24] = target: Sodium-dependent serotonin transporter (Homo sapiens) (UniProt P31645); assay: Inhibition of human SERT at 3 uM
[25] = target: Receptor-interacting serine/threonine-protein kinase 1 (Homo sapiens) (UniProt Q13546); assay: Inhibition of RIPK1 at 3 uM
[26] = target: Mitogen-activated protein kinase kinase kinase kinase 4 (Homo sapiens) (UniProt O95819); assay: Inhibition of MAP4K4 at 3 uM
[27] = target: Serine/threonine-protein kinase pim-1 (Homo sapiens) (UniProt P11309); assay: Inhibition of PIM1 at 3 uM
[28] = system: Tyrosine-protein kinase ABL1 (Homo sapiens), P00519 [E255K]; assay: Inhibition of ABL1E255K mutant at 3 uM
[29] = target: Epidermal growth factor receptor (Homo sapiens) (UniProt P04626+P00533+Q15303+P21860); assay: Inhibition of EGFR L747-E749del,A750P mutant at 3 uM; type: protein assay
[30] = target: Calcium/calmodulin-dependent protein kinase kinase 2 (Homo sapiens) (UniProt Q96RR4); assay: Inhibition of CAMKK2 at 3 uM
[31] = target: Cyclin-dependent kinase 19 (Homo sapiens) (UniProt Q9BWU1); assay: Inhibition of CDK11 at 3 uM
[32] = target: Myosin-IIIa (Homo sapiens) (UniProt Q8NEV4); assay: Inhibition of MYO3A at 3 uM
[33] = target: Serine/threonine-protein kinase 24 (Homo sapiens) (UniProt Q9Y6E0); assay: Inhibition of MST3 at 3 uM
[34] = target: Mitogen-activated protein kinase 9 (Homo sapiens) (UniProt P45984); assay: Inhibition of JNK2 at 3 uM
[35] = system: Tyrosine-protein kinase ABL1 (Homo sapiens), P00519 [M351T]; assay: Inhibition of ABL1 M351T mutant at 3 uM
[36] = Inhibition of myosin light chain bisphosphorylation in rat A7r5 cells after 1 hr
[37] = target: Tyrosine-protein kinase Blk (Homo sapiens) (UniProt P51451); assay: Inhibition of BLK at 3 uM
[38] = target: Death-associated protein kinase 1 (Homo sapiens) (UniProt P53355); assay: Inhibition of DAPK1 at 3 uM
[39] = target: Serine/threonine-protein kinase 32C (Homo sapiens) (UniProt Q86UX6); assay: Inhibition of YANK3 at 3 uM
[40] = target: Macrophage-stimulating protein receptor (Homo sapiens) (UniProt Q04912); assay: Inhibition of MST1R at 3 uM
[41] = target: Type-1 angiotensin II receptor (Homo sapiens) (UniProt P30556); assay: Inhibition of human AT1 receptor at 3 uM
Outline: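 Counter-screen binding/enzyme panel at single 3 μM, n=2; results as percent inhibition. Species per target as listed (rat NMDA, GABAA sites; human receptors, transporters; rabbit ACE).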

[42] = target: Serine/threonine-protein kinase 4 (Homo sapiens) (UniProt Q13043); assay: Inhibition of MST1 at 3 uM
[43] = target: Vascular endothelial growth factor receptor 2 (Homo sapiens) (UniProt P35968); assay: Inhibition of VEGFR2 at 3 uM
[44] = target: Mitogen-activated protein kinase 8 (Homo sapiens) (UniProt P45983); assay: Inhibition of JNK1 at 3 uM

Sodium-dependent serotonin transporter (Homo sapiens), sequence (P31645 whole entry, looked up): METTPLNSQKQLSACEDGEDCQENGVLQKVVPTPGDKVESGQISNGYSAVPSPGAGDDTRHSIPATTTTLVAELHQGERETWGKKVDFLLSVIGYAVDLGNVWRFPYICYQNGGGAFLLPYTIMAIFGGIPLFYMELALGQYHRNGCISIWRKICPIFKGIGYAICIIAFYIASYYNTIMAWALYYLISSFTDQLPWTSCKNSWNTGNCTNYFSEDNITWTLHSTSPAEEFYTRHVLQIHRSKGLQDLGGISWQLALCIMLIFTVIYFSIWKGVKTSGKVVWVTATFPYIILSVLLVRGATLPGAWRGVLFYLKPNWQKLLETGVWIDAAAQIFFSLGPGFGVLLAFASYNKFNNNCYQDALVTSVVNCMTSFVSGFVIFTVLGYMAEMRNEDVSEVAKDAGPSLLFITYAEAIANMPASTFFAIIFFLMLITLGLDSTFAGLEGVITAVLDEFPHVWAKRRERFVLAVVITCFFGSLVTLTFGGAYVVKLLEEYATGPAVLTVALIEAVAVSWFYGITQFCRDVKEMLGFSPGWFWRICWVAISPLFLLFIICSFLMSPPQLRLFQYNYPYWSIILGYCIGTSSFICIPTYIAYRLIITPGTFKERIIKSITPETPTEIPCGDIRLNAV
Non-receptor tyrosine-protein kinase TNK1 (Homo sapiens), sequence (Q13470 whole entry): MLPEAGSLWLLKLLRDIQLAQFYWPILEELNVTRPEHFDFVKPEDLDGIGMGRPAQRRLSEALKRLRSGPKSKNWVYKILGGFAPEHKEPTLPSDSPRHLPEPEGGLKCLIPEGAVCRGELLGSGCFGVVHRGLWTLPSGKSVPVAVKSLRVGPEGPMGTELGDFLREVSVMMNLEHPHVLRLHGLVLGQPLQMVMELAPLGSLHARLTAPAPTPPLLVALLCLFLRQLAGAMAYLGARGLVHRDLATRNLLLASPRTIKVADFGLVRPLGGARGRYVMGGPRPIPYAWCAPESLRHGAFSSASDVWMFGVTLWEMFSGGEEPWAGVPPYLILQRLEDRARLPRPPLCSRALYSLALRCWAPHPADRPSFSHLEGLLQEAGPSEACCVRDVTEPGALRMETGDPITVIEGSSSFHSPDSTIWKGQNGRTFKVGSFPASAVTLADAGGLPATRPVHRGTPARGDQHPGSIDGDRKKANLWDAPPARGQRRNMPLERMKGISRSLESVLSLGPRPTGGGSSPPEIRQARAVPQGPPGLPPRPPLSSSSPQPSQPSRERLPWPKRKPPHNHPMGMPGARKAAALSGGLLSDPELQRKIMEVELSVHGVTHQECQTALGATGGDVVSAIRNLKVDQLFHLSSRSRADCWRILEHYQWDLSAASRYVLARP
Cyclin-dependent kinase 19 (Homo sapiens), sequence (Q9BWU1 whole entry): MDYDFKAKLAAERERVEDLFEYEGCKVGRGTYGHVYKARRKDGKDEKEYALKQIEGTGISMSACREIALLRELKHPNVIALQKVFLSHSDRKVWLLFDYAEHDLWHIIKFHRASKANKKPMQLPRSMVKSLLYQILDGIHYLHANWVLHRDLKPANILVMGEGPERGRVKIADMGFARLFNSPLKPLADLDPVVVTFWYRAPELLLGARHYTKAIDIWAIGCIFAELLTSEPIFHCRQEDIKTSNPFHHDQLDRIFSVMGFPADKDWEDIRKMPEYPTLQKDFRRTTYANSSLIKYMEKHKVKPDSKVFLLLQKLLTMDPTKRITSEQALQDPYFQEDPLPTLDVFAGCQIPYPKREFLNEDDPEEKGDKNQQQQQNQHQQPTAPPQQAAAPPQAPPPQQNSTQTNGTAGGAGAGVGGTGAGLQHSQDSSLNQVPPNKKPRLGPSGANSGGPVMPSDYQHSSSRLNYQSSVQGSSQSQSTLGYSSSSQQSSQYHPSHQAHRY
Serine/threonine-protein kinase 32C (Homo sapiens), sequence (Q86UX6 whole entry): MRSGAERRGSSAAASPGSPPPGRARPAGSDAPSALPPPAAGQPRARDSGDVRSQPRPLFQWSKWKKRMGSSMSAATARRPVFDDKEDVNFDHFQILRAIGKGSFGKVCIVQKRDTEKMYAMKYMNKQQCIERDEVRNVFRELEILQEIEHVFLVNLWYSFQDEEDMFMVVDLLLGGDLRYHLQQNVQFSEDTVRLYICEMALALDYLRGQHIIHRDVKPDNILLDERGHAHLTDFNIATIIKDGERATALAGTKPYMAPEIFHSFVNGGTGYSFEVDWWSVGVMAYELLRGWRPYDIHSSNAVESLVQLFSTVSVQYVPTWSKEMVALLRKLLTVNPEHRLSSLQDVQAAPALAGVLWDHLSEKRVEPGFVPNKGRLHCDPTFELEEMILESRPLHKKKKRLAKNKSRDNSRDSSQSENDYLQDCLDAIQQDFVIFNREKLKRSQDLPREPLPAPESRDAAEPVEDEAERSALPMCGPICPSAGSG
Serine/threonine-protein kinase MRCK alpha (Homo sapiens), sequence (Q5VT25 whole entry): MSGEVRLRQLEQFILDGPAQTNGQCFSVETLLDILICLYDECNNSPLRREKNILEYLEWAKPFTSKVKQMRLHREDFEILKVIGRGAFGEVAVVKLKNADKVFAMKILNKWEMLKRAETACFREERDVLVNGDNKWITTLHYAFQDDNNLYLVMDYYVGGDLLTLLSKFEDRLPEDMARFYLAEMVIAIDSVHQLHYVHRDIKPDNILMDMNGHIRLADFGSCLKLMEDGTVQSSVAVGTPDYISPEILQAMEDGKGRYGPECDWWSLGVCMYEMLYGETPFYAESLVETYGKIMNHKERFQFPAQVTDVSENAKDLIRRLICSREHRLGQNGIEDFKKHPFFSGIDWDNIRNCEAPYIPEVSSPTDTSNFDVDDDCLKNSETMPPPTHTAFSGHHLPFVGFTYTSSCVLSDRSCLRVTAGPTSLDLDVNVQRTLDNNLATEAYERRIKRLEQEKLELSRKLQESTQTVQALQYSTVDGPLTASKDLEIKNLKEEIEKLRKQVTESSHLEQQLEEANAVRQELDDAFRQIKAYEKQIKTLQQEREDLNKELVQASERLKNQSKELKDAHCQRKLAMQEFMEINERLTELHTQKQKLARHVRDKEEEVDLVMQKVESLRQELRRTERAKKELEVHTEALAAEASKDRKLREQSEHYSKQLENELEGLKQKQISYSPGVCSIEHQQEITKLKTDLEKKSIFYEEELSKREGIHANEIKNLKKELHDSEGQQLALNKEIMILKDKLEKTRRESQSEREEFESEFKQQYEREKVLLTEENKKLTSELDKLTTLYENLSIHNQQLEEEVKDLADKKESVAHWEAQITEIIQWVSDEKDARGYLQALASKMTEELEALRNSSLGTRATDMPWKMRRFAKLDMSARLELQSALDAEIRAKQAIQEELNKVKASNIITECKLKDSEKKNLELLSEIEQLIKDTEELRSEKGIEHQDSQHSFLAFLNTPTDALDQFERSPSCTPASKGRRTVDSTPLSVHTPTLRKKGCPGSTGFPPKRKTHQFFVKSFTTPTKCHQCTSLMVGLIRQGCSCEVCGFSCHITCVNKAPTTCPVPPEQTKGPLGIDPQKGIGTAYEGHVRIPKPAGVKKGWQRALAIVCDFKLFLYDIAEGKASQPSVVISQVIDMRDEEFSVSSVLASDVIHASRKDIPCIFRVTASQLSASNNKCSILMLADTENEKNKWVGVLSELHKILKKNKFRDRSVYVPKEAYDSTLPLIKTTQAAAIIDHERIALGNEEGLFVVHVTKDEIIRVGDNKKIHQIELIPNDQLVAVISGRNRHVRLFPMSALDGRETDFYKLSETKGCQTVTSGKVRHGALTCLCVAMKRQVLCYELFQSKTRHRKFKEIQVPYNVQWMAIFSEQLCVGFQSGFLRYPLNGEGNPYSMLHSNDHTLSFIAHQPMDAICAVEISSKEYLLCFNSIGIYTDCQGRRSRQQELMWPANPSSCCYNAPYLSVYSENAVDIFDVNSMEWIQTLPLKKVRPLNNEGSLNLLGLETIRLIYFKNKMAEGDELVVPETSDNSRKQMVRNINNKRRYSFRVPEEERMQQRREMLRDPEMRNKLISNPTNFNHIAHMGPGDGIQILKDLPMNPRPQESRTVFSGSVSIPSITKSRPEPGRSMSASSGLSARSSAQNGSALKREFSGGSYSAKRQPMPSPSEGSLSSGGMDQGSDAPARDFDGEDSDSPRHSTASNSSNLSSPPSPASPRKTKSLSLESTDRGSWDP
Phosphatidylinositol 5-phosphate 4-kinase type-2 beta (Homo sapiens), sequence (P78356 whole entry): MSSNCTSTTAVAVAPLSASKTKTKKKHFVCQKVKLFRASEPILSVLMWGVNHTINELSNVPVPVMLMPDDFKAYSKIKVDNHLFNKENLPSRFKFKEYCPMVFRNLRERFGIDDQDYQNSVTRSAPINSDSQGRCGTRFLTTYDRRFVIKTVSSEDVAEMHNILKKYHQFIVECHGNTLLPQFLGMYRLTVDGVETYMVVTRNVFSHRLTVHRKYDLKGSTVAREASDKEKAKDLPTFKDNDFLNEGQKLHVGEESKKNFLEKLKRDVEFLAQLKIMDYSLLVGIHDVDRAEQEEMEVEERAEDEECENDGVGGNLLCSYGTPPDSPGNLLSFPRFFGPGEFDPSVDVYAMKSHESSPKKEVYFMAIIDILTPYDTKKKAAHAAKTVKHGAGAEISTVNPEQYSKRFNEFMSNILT
Type-1 angiotensin II receptor (Homo sapiens), sequence (P30556 whole entry): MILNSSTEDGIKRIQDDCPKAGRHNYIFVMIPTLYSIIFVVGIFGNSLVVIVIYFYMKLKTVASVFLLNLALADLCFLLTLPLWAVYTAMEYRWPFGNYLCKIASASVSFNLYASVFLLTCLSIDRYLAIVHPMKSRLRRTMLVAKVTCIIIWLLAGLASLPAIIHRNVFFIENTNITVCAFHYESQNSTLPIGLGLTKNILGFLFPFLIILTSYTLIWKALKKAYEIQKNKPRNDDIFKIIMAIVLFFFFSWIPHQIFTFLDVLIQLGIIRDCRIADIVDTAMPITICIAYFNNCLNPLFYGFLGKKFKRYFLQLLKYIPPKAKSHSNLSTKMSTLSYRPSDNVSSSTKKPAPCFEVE

In the case of `CN(C)CCOc1cc(-c2cn[nH]c2)ccc1NC(=O)C1COc2ccccc2O1` (configuration not stated) [SR-3677], the inhibition [1] is reported as less than 10%, the inhibition [2] is reported as less than 10% and the inhibition [3] is reported as less than 10%. The inhibition [4] was less than 10%, the inhibition [5] was less than 10% and the inhibition [6] was less than 10%. The inhibition [7] was less than 10%, the inhibition [8] was less than 10% and the inhibition [9] was less than 10%. The inhibition [10] was less than 10%, the inhibition [11] was less than 10% and the inhibition [12] was less than 10%. The inhibition [13] was -7%, the inhibition (Rattus norvegicus) was 24% and the inhibition [14] was less than 10%. For the same molecule, the inhibition (Mus musculus) was -2%, the inhibition [15] was less than 10% and the inhibition [16] was less than 10%. It also gave an inhibition [17] of less than 10%, an inhibition at 10 µM (CYP2C9) of 80% and an inhibition [18] of less than 10%. The inhibition [19] was less than 10%, the inhibition [20] was less than 10% and the inhibition [21] was 68%. It also gave an inhibition [22] of less than 10%, an inhibition [23] of less than 10% and an inhibition [24] of 3%. For the same molecule, the inhibition [25] was less than 10%, the inhibition [26] was less than 10% and the inhibition [27] was less than 10%. It also gave an inhibition [28] of less than 10%, an inhibition [29] of less than 10% and an inhibition [30] of less than 10%. The inhibition [31] was less than 10%, the inhibition [32] was less than 10% and the inhibition [33] was less than 10%. For the same molecule, the inhibition [34] was less than 10%, the inhibition [35] was less than 10% and the IC50 [36] was 3.5 nM. The inhibition [37] was less than 10%, the inhibition [38] was less than 10% and the inhibition [39] was less than 10%. For the same molecule, the inhibition [40] was less than 10%, the inhibition [41] was -1% and the inhibition [42] was less than 10%. The inhibition [43] was less than 10% and the inhibition [44] was less than 10%.
